Results published in PMC10193968 (Proceedings of the National Academy of Sciences of the …, 2023).

Tests used:
S. frugiperda males = details: presence at 1% in synthetic pheromone blends; cited from earlier work
S. littoralis males = details: traps baited with their own sex pheromones; cited from earlier work
S. litura males = details: traps baited with their own sex pheromones; cited from earlier work
SfruOR5 = experiment: Two-electrode voltage-clamp on Xenopus oocytes expressing SfruOR5; assay type: cell-based, S. frugiperda; details: 10^–4 M; panel of 13 pheromone compounds; confirms the Drosophila OSN profile
SlituOR5 [1] = experiment: Single-sensillum recordings on Drosophila at1 OSNs expressing SlituOR5; assay type: cell-based, S. litura; details: 10 μg loaded in the stimulus cartridge; panel of 26 pheromone compounds
AncOR5 [2] = experiment: Single-sensillum recordings on Drosophila at1 OSNs expressing resurrected AncOR5; assay type: cell-based, ancestor of S. littoralis and S. litura; details: 10 μg loaded in the stimulus cartridge; panel of 26 pheromone compounds
AncOR5_75 = assay type: cell-based, ancestor of S. littoralis and S. litura; details: doses 10 ng to 100 µg in the stimulus cartridge
In short: (§1)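 Dose–response by single-sensillum extracellular recording from at1 OSNs of flies expressing the receptor transgene instead of Or67d (UAS-Or crossed to Or67d-GAL4). Flies reared at 25 °C, 12 h:12 h light:dark. Stimuli lasted 500 ms, delivered from filter-paper cartridges loaded with 10 ng to 100 µg pheromone diluted in hexane.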

[3] = system: S. littoralis and S. litura males; details: detection of the compound; cited from earlier work
SlitOR75 = experiment: Single-sensillum recordings on Drosophila at1 OSNs expressing SlitOR75; assay type: cell-based, S. littoralis; details: 10 μg loaded in the stimulus cartridge; panel of 26 pheromone compounds
In short: (§2)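 Receptor expressed in Drosophila at1 OSNs in place of Or67d (UAS-Or × Or67d-GAL4, double homozygous). Flies kept on cornmeal–yeast–agar at 25 °C, 12 h:12 h light:dark. Single-sensillum extracellular recording with 500 ms stimulation from Pasteur-pipette cartridges holding 10 µg compound (hexane dilution) on filter paper. Panel of 26 pheromone compounds. Active if different from solvent alone (one-way ANOVA, Dunnett's post hoc).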

AncOR5 [4] = experiment: Two-electrode voltage-clamp on Xenopus oocytes coexpressing AncOR5 and SlitOrco; assay type: cell-based, ancestor of S. littoralis and S. litura
SlitOR5 = experiment: Single-sensillum recordings on Drosophila at1 OSNs expressing SlitOR5; assay type: cell-based, S. littoralis; details: 10 μg loaded in the stimulus cartridge; panel of 26 pheromone compounds
In short: as §2

AncOR75 = assay type: cell-based, ancestor of S. littoralis and S. litura; details: doses 10 ng to 100 µg in the stimulus cartridge
In short: as §1

SexiOR5 = experiment: Two-electrode voltage-clamp on Xenopus oocytes expressing SexiOR5; assay type: cell-based, S. exigua; details: 10^–4 M; panel of 13 pheromone compounds; confirms the Drosophila OSN profile
AncOR5_75_mut8x = assay type: cell-based; details: read-out: EC50, AncOR5_75_mut8x; Xenopus oocytes, concentrations 10^–8 to 10^–4 M
S. exigua males = details: cited from earlier work
SlituOR75 = experiment: Single-sensillum recordings on Drosophila at1 OSNs expressing SlituOR75; assay type: cell-based, S. litura; details: 10 μg loaded in the stimulus cartridge; panel of 26 pheromone compounds
In short: as §2

SlituOR5 [5] = experiment: Two-electrode voltage-clamp on Xenopus oocytes expressing SlituOR5; assay type: cell-based, S. litura; details: 10^–4 M; panel of 13 pheromone compounds; confirms the Drosophila OSN profile
[6] = system: AncOR5_75 V79L_A143T_A204V; assay type: cell-based; details: 10^−5 M solution; panel of six S. littoralis pheromone compounds
In short: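 Mutation introduced into the pCS2+ ancestral-receptor plasmid and confirmed by Sanger sequencing. Capped cRNA made with SP6 from NotI-linearized template, coexpressed with SlitOrco in Xenopus oocytes. Two-electrode voltage-clamp inward currents to six compounds at 10^-5 M, diluted from 0.1 M DMSO stocks into Ringer's (HEPES, pH 7.6). Ringer's with 0.01% DMSO as negative control. Tuning compared by principal component analysis.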

## CC/C=C/CCCCCCCCCCOC(C)=O [(E)-11-14:OAc, (E)-11-tetradecenyl acetate]
S. frugiperda males
  Proportion of males approaching the source in wind tunnel: strongly increased the proportion of males approaching the source

## CCCC/C=C\CCCCCCCCO [(Z)-9-14:OH, (Z)-9-tetradecen-1-ol]
S. littoralis males
  Effect on trap catches of S. littoralis males: reduces catches in traps
S. litura males
  Effect on trap catches of S. litura males: reduces catches in traps

## CC/C=C\CCCCCCCCCCOC(C)=O [(Z)-11-14:OAc, (Z)-11-tetradecenyl acetate]
S. frugiperda males
  Proportion of males approaching the source in wind tunnel: strongly increased the proportion of males approaching the source
SfruOR5
  Response spectrum (inward current), SfruOR5: best SfruOR5 ligands

## CC/C=C/C=C\CCCCCCCCOC(C)=O [(Z,E)-9,11-14:OAc, (Z,E)-9,11-tetradecadienyl acetate]
SlituOR5 [1]
  Action potential frequency of at1 OSNs expressing SlituOR5: strong responses
AncOR5 [2]
  Action potential frequency of at1 OSNs expressing AncOR5: responded specifically
AncOR5_75
  Activation threshold / sensitivity, dose–response of AncOR5_75: same activation threshold as AncOR5
SfruOR5
  Response spectrum (inward current), SfruOR5: can bind
[3]
  Male attraction: necessary and sufficient to trigger male attraction
SlitOR75
  Action potential frequency of at1 OSNs expressing SlitOR75: low responses
AncOR5 [4]; 10^−5 M solution, panel of six S. littoralis pheromone compounds
  Inward current, AncOR5: specifically responded
AncOR5 [4]; read-out: EC50, AncOR5, Xenopus oocytes, concentrations 10^–8 to 10^–4 M
  EC50: 1.1 µM
SlitOR5
  Action potential frequency of at1 OSNs expressing SlitOR5: strong responses
AncOR75
  Activation threshold / sensitivity, dose–response of AncOR75: same activation threshold as AncOR5
SexiOR5
  Response spectrum (inward current), SexiOR5: can bind
AncOR5_75_mut8x
  EC50: 0.4 µM
S. exigua males
  Effect on trap catches of S. exigua males: decreases trap catches
SlituOR75
  Action potential frequency of at1 OSNs expressing SlituOR75: low responses
SlituOR5 [5]
  Response spectrum (inward current), SlituOR5: narrowly tuned

## C/C=C/C/C=C\CCCCCCCCOC(C)=O [(Z,E)-9,12-14:OAc, (Z,E)-9,12-tetradecadienyl acetate]
[6]
  Inward current, triple-mutant V79L_A143T_A204V: narrow tuning

## CC/C=C\C=C/CCCCCCCCOC(C)=O [(Z,Z)-9,11-14:OAc, (Z,Z)-9,11-tetradecadienyl acetate]
SlituOR5 [1]
  Action potential frequency of at1 OSNs expressing SlituOR5: significant yet minor response
AncOR5_75
  Activation threshold / sensitivity, dose–response of AncOR5_75: best ligand
AncOR75
  Activation threshold / sensitivity, dose–response of AncOR75: best ligand
